# Most compounds without a hit are left out; they make up all but 1.1% or so of the library.
# FAS-TE inh: blocks the thioesterase domain of human fatty acid synthase | P49327 | recombinant FAS-TE, OMFH fluorogenic substrate, fluorescence endpoint | inhibition, % at 15 µM | actives 0.67% (n = 360,000);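 active = compounds whose normalised, plate-corrected inhibition of enzyme fluorescence in the single-dose primary screen is 50% or more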
# SENP1 inh: inhibitors of human SENP1 SUMO protease catalytic domain; Q9P0U3; inhibition, % at 10 µM; recombinant SENP1 catalytic domain, CyPet-SUMO1-YPet FRET cleavage; actives 0.21% (n = 360,000);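 active = inhibition at least 30% at 10 µM, raw YFP signal under a set limit, fluorescence ratio 0.5 to 1.5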
#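 system = hSENP1 catalytic domain, recombinant | reagent = SFCypet-SUMO1-SFYpet substrate at 25 nM | doses = one dose per compound, 10 µM, 0.5% DMSO | incubation = enzyme reaction for 50 min at room temperature, dark | measured by = FRET, CFP and YFP emission | controls = no-enzyme low, enzyme-DMSO high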
# GASC-1 inh: blocks human GASC-1 demethylase activity | Q9H3R0 | GST-JMJD2C(1-420) H3K9me3 demethylation, DELFIA europium | inhibition, % at 2.35 µM | actives 0.069% (n = 330,000) | AID 2099;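 active = more than half of a compound's replicate wells show inhibition beyond 50%, single wells judged on their own value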;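 also: signal counts dimethyl H3K9 product captured on neutravidin plate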
# Target sequence (Q9H3R0 1-420 limits assumed): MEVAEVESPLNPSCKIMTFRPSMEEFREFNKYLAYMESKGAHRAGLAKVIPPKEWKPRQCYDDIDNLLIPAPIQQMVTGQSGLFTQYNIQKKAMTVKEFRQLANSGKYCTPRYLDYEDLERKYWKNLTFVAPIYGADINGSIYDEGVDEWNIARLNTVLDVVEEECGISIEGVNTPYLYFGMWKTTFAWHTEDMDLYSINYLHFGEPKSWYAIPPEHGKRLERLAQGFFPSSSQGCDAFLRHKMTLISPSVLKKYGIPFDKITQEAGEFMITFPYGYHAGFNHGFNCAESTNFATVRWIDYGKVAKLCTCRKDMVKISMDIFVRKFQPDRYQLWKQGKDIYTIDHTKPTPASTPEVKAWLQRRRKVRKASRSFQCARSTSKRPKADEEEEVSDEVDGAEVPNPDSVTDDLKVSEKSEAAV
# Arr AP2 block: inhibitors of human beta-arrestin and AP2 interaction; actives 0.31% (n = 340,000); inhibition, % at 10 µM; FITC-arrestin peptide / GST-AP2 beads, flow cytometry; AP2 beta2 appendage carries R879A mutation;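 active = inhibition above a set limit, near 3 SD of compounds lacking own fluorescence, cut at about 54% in these data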
#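 Test system: GST-tagged AP2 beta2-adaptin appendage (R879A) on 4 µm glutathione beads; also added: fluorescein-tagged arrestin peptide at 50 nM final; timing: 12 min plus 1 h, RT; signal: flow cytometry, FL1 (488/535 nm); read-out: percent drop in bead-associated FITC signal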
# A number is an active result; n = inactive; x = no result shown; ! = repeats disagree.
SMILES,FAS-TE inh,SENP1 inh,GASC-1 inh,Arr AP2 block
Cc1ccc(O)c(C(=O)c2cc(C#N)c(=O)n(CC3CCCO3)c2)c1 (stereo not given),n,n,n,n
O=c1c(O)c(-c2ccccc2)oc2cc(O)cc(O)c12,n,n,x,n
C=CCn1c(O)c(N=Nc2ccccc2C)c2ccccc21,x,x,97,x
O=C(Cc1ccccc1)Nn1cnc2ccccc21,n,n,n,n
Cc1ccc(NS(=O)(=O)c2cccs2)nc1,n,n,n,n
O=C(NCCc1ccccc1)c1ccc2c(=O)[nH]c3c(C(=O)NCC4CCCO4)sc(=S)n3c2c1 (stereo not given),n,53.5,n,n
Cc1ccc(C)c(N(C(=O)c2csnn2)C(C(=O)NC2CCCC2)c2cccnc2)c1 (stereo not given),n,n,71.4,n
CC1=C(C(=O)N2CCCCCC2)CC(CC(=O)NCC2CCCCC2)C(=O)N1CCCN1CCCC1=O (stereo not given),n,n,x,x
CCN1C(=O)C(C(=O)Nc2ccc(OC)cc2)C2CC1(C)Oc1ccccc12 (stereo not given),n,n,54,n
C[C@H](CO)N1C[C@H](C)[C@@H](CN(C)C(=O)Nc2ccc(C(F)(F)F)cc2)Oc2c(NC(=O)Nc3ccc4c(c3)OCO4)cccc2C1=O,75,n,n,n
Cc1ccc(NC(=S)NNc2ccc([N+](=O)[O-])cc2S(=O)(=O)Nc2ccccc2C(=O)O)cc1C,62,n,n,n
COc1cc(/C=C(\CC(=O)O)c2nc3ccccc3s2)cc(OC)c1O,n,57,n,n
CC1=NN(c2ccccc2)C(=O)/C1=C/C=C/C=C/N(C)C,n,32.8,n,n
O=C(Nc1ccccc1)Nc1cc(OCC(F)(F)F)cc(OCC(F)(F)F)c1,51.9,n,n,n
Cc1cccc(-c2cc3nc4c(c(N5CCC6(CC5)OCCO6)n3n2)CCCC4)c1,n,n,n,n
CCOc1cc(C(c2c(C)[nH][nH]c2=O)c2c(C)[nH][nH]c2=O)cc(Cl)c1O,n,n,n,n
COc1ccc(OC)c(S(=O)(=O)NC(C)c2ccc(-n3ccnc3)cc2)c1 (stereo not given),n,n,n,n
CCCCCCCC/C=C\CCCCCCCC(=O)O,62,n,n,n
CC1(C)O[C@H]2OC([C@H](O)CON3C(=O)c4ccccc4C3=O)[C@H](O)[C@H]2O1 (stereo not given in full),x,x,n,x
Cn1c(-c2cccc([N+](=O)[O-])c2)cnc1NCc1cccc(F)c1,n,n,n,n
O=c1c(O)c(-c2cc(O)c(O)c(O)c2)oc2cc(O)cc(O)c12,n,84,x,n
COc1ccc(Nc2ncnc3sc(-c4ccccc4)cc23)cc1OC,n,n,54.2,n
O=C(c1ccccc1)c1ccc(O)cc1O,n,53.6,n,n
Cc1noc(C)c1NC(=O)N(C)C[C@H]1Oc2c(NC(=O)Nc3ccccc3)cccc2C(=O)N([C@H](C)CO)C[C@@H]1C,n,n,n,n
COc1ccc(NC(=O)CN2C(=O)CC(C)S(=O)(=O)c3ccccc32)cc1 (stereo not given),n,n,n,n
SMILES,FAS-TE inh,SENP1 inh,GASC-1 inh,Arr AP2 block
O=C(CSCc1ccc(Cl)cc1)Nc1nccs1,n,n,n,n
O=C(Nc1cc(S(=O)(=O)N2CCOCC2)ccc1Cl)C(=O)c1c(-c2ccccc2)cc2ccccn12,76,n,n,n
Cc1ccc2c(c1)[C@H]1[C@H](CO2)[C@H](c2ccccc2)[C@]2(C)C(=O)Nc3ccc(Cl)cc3C(=O)N12,n,n,n,n
COc1ccc(CCNC(=O)Cc2ccsc2)cc1,n,n,n,n
Cc1ccc(N=C2NC(=O)/C(=C/c3cccs3)S2)cc1C,n,36,n,n
CCOC(=O)c1c(NC(=O)CSc2cccc[n+]2[O-])sc(C(=O)Nc2ccccc2)c1C,n,n,n,n
COc1ccccc1/C=C\C(=O)NCC(=O)N/N=C/c1ccc(O)cc1O,n,n,n,n
O=C(N=C1SC2CS(=O)(=O)CC2N1c1ccc(Cl)cc1Cl)C1CC1 (stereo not given),n,n,n,n
COc1ccc(S(=O)(=O)NC(C)C(=O)Nc2ccccc2)cc1Cl (stereo not given),n,n,n,n
CN1CCN(/N=C/c2ccc(-c3ccc([N+](=O)[O-])cc3Cl)o2)CC1,n,79.4,n,n
N#Cc1ccc(N=c2ssnc2Cl)cc1,n,n,57.7!,n
CC1=CC(=C2C(=O)c3ccccc3C2=O)C=C(C)N1Cc1ccco1,n,37,n,n
